This is an account of results in ChEMBL document CHEMBL4000256, “Light-Regulated NO Release as a Novel Strategy To Overcome Doxorubicin Multidrug Resistance” (ACS Med Chem Lett, 2017).

The target in data set [1] is T1, ATP-binding cassette sub-family C member 4 (Homo sapiens, UniProt O15439).
T1 sequence (O15439 whole entry): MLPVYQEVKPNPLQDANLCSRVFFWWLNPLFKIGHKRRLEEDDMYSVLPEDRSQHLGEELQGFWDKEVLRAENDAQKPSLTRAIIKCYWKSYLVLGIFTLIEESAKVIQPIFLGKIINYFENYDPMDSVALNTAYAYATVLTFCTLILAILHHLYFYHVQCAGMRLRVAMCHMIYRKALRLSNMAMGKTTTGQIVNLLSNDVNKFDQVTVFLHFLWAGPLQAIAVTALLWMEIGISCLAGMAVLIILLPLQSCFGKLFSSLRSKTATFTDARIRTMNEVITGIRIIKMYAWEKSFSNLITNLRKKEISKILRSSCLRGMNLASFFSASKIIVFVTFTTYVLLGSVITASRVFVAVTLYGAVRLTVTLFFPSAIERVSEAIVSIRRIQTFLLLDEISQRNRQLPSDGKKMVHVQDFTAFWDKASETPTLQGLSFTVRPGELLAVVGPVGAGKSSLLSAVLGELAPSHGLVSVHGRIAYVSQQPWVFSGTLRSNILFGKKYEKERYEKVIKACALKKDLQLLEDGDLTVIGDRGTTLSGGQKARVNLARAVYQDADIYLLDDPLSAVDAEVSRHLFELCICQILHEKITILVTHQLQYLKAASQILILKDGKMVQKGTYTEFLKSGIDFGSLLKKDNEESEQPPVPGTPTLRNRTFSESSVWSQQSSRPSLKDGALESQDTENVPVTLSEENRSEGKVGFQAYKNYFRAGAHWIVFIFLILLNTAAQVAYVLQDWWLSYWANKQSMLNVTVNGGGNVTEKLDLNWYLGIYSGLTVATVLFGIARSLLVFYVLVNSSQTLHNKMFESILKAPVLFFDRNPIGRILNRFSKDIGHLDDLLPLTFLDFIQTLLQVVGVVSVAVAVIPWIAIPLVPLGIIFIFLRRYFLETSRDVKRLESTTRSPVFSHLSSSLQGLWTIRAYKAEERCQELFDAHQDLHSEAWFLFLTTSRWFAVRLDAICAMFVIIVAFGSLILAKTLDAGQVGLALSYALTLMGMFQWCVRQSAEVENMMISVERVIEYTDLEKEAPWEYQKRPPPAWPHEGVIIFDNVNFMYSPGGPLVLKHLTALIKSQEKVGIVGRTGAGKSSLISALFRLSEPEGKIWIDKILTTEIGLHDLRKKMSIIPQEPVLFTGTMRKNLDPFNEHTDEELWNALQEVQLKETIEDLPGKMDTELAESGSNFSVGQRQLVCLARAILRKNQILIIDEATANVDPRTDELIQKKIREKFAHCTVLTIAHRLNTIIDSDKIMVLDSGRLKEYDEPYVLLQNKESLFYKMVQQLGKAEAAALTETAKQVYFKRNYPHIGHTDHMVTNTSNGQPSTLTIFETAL
Put plainly: Inhibition of MRP4 in 7 mW/cm'2 irradiated human M14 cells assessed as nitration of tyrosine in MRP4 at 5 uM measured after 20 mins by immunoblotting. In short, it runs like this:
(§1)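 M14 melanoma cells held 20 min at room temperature in PBS under 400 nm light (7 mW/cm2) with 5 μM compound, alone or with equimolar doxorubicin. Nitrated ABC transporters (Pgp, MRP1, MRP4, BCRP) detected by immunoblot.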

The species named for data set [2] is Homo sapiens. Put plainly: Inhibition of ABC transporter in 7 mW/cm'2 irradiated human M14 cells assessed as increase in nitrite release at 5 uM measured after 20 mins by Griess reagent based spectrophotometric method. The method, boiled down: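 M14 melanoma cells held 20 min at room temperature in PBS, either in the dark or under 400 nm light (7 mW/cm2), with 5 μM compound alone or alongside 5 μM doxorubicin. Nitrite in the supernatant measured by Griess assay, in triplicate, n = 3.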

The species entered for data set [3] is Homo sapiens. Put plainly: Inhibition of Pgp in 7 mW/cm'2 irradiated human M14 cells assessed as nitration of tyrosine in pgp at 5 uM measured after 20 mins in presence of doxorubicin by immunoblotting. The method, boiled down:
as §1

In data set [4] the target is Multidrug resistance-associated protein 1 (Homo sapiens, UniProt P33527). Description: Inhibition of MRP1 in 7 mW/cm'2 irradiated human M14 cells assessed as reduction in MRP1 ATPase activity at 5 uM measured after 20 mins by spectrophotometric method. The method, boiled down:
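M14 melanoma cells held 20 min at room temperature in PBS under 400 nm light (7 mW/cm2) with 5 μM compound, alone or with equimolar doxorubicin. Transporter ATPase activity then measured; n = 3.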

Data set [5] deals with T2, Broad substrate specificity ATP-binding cassette transporter ABCG2 (Homo sapiens, UniProt Q9UNQ0).
T2 sequence (Q9UNQ0 whole entry): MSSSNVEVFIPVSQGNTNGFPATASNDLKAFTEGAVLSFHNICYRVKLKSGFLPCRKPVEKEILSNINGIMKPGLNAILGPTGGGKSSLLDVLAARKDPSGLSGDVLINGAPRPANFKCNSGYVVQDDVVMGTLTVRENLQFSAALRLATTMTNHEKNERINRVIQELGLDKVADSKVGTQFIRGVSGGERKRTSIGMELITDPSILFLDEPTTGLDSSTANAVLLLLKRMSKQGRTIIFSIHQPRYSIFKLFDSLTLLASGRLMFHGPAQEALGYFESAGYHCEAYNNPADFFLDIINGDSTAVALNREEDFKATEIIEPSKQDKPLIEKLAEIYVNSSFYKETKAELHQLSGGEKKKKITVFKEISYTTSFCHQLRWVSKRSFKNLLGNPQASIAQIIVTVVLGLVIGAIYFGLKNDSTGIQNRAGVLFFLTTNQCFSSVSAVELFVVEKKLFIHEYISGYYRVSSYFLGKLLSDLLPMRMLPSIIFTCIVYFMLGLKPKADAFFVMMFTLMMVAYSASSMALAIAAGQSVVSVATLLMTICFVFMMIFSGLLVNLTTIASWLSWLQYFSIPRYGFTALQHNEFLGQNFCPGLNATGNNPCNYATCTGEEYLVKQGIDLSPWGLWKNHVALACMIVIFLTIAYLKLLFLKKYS
Put plainly: Inhibition of BCRP in 7 mW/cm'2 irradiated human M14 cells assessed as nitration of tyrosine in BCRP at 5 uM measured after 20 mins by immunoblotting. In short, it runs like this: as §1

The species entered for data set [6] is Homo sapiens. Description: Inhibition of Pgp in 7 mW/cm'2 irradiated human M14 cells assessed as nitration of tyrosine in pgp at 5 uM measured after 20 mins by immunoblotting. In short, it runs like this:
as §1

The species entered for data set [7] is Homo sapiens. Description: […] in 7 mW/cm'2 irradiated human M14 cells assessed as increase in LDH release at 5 uM measured after 20 mins by spectrophotometric method.
Data set [8] can be described thus: Induction of NO release in pH 7.4 PBS irradiated with 7 mW/cm2 light at 10 uM after 0.5 hrs in presence of calf thymus DNA by amperometric detection assay. The method, boiled down: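 NO release recorded during alternating light (λexc 405 nm) and dark cycles. Solution at 10 μM in PBS (pH 7.4, 10 mM, 3% DMSO), with or without 18 μM ct-DNA.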
Data set [9] can be described thus: Stability of the compound in pH 7.4 PBS at 100 uM incubated under dark condition for >0.5 hrs. The following applies: buffer, pH 7.4, 0.5 h. Type of data set: physicochemical.

Calls of active or inactive are those of the source. The rule behind the calls is not given here.

Sequence of Multidrug resistance-associated protein 1 (P33527 whole entry): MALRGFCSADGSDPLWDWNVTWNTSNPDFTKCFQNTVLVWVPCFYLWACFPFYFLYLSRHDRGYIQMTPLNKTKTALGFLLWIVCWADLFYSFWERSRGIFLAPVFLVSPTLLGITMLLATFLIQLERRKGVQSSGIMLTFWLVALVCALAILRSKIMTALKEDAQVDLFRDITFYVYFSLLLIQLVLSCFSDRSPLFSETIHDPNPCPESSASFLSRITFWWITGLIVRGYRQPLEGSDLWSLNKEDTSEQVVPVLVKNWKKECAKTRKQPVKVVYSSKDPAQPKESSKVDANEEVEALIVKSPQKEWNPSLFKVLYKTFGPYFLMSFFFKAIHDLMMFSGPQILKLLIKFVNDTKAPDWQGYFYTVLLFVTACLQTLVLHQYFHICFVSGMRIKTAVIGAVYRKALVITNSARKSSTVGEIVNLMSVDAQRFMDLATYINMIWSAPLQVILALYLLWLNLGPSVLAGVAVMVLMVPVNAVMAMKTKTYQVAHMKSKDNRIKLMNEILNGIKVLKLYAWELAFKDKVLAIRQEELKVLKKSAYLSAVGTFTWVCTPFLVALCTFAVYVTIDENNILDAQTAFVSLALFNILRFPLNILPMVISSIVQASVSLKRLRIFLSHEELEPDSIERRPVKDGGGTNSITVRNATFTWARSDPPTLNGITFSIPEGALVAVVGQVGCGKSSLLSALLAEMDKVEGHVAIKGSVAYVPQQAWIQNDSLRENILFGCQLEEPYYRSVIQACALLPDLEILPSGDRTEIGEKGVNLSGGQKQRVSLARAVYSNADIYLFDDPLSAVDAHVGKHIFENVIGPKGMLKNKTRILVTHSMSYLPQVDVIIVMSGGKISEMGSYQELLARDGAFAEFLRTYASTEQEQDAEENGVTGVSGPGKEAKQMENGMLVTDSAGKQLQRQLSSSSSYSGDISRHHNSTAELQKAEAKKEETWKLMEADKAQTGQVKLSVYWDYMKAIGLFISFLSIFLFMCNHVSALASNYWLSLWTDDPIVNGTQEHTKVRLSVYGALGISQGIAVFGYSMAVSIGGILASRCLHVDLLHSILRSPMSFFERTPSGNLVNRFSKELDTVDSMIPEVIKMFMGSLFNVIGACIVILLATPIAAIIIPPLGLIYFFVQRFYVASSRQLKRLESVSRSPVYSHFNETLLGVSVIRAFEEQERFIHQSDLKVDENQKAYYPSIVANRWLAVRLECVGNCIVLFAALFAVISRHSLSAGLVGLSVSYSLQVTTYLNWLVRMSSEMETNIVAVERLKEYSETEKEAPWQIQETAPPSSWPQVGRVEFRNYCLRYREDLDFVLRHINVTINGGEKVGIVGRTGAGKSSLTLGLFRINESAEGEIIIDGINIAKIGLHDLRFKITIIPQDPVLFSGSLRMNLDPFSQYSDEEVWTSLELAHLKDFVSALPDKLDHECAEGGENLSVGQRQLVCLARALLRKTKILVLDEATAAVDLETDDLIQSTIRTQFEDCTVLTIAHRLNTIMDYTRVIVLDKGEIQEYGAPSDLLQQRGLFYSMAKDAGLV

For `NCCCNc1ccc([N+](=O)[O-])c(C(F)(F)F)c1`, the “inhibition (INH)” value in data set [1], in [4] and in [5] was “Active” in each case. Also, the inhibition entry in the data set listed under Homo sapiens [2], in the data set listed under Homo sapiens [3] and in the data set filed under Homo sapiens [6] was “Active” throughout.

Take `COc1cccc2c1C(=O)c1c(O)c3c(c(O)c1C2=O)C[C@@](O)(C(=O)COC(=O)c1ccc(C(=O)NCCCNc2ccc([N+](=O)[O-])c(C(F)(F)F)c2)cc1)C[C@@H]3O[C@H]1C[C@H](N)[C@H](O)[C@H](C)O1.Cl`: the inhibition result in the data set listed under Homo sapiens [7], in the data set listed under Homo sapiens [2] and in the data set filed under Homo sapiens [6] was “Active” throughout. Also, in data set [8], the result was Active. Also, the Stability entry in data set [9] is “Stable”. For the same compound, the “inhibition (INH)” value in [1], in data set [4] and in [5] was “Active” in each case.
